This passage reports EC50, CC50 and selectivity ratio results from ChEMBL document CHEMBL3351709, “Limonoids from the seeds of Swietenia macrophylla with inhibitory activity against dengue virus 2” (J Nat Prod, 2014).

For data set [1], the system named is dengue virus type 2. The data set is described as follows: Antiviral activity against dengue virus 2 infected in human HuH7 cells after 72 hrs by Western blot and ECL detection based assay. It is filed as functional, organism-based. To be noted: Huh-7, 72 h. The essentials: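 Huh-7 cells (ATCC) in DMEM with 10% FBS, 1% nonessential amino acids and 1% antibiotic-antimycotic, 37 °C, 5% CO2. Seeded at 5 × 10^4 cells/mL/well for 12–16 h, then infected with DENV-2 strain 16681 at MOI 0.2 for 2 h at 37 °C. Washed with PBS and refed with compound in DMEM–10% FBS. At 72 h p.i., NS2B Western blot with GAPDH loading control and ECL detection. Ribavirin as reference.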
(In general: In western blotting, separated proteins are transferred to a membrane and probed.)

The nature of data set [2]: Cytotoxicity against human HuH7 cells after 72 hrs by MTS assay. It counts as cell-based, Huh-7. Background: Tetrazolium dyes change colour on reduction, which living cells bring about.
Data set [3] can be described thus: Selectivity index, ratio of CC50 against human HuH7 cells to EC50 against dengue virus 2. It is filed as toxicity, cell-based, Huh-7. To be noted: read-out: Ratio CC50/EC50.

SMILES strings stand for the structures.

In data set [1], `C/C=C(\C)C(=O)O[C@@H]1[C@H]2C=C3[C@@H]4CC(=O)O[C@@H](c5ccoc5)[C@]4(C)CC[C@@H]3[C@@](C)(C2=O)[C@@H]([C@@H](OC(C)=O)C(=O)OC)C1(C)C` displayed an EC50 of 6.3 µM. Also, the CC50 at 72 h in data set [2] stood at 83 µM. The selectivity ratio in data set [3] worked out at 13.2.

In data set [1], `NC(=O)c1ncn([C@@H]2O[C@H](CO)[C@@H](O)[C@H]2O)n1` [RIBAVIRIN] registered an EC50 of 12.6 µM. The selectivity ratio in data set [3] turned out to be 4.47.

Molecule `CC[C@H](C)C(=O)O[C@@H]1[C@@H]2C(=O)[C@](C)(C3CC[C@]4(C)[C@@H](CC(=O)O[C@H]4c4ccoc4)[C@]34O[C@H]24)[C@@H]([C@@H](O)C(=O)OC)C1(C)C` (some centres undefined) had a concentration for a half-maximal effect (EC50) in data set [1] of 7.2 µM. Besides, the CC50 at 72 h in data set [2] is over 200 µM. Also, the selectivity ratio in data set [3] was over 27.7.

In data set [1], `C=C1[C@@H]2CC[C@@]3(C)[C@H](c4ccoc4)OC(=O)C[C@]13O[C@H]1CC(=O)C(C)(C)[C@H](CC(=O)OC)[C@]12C` [METHYLANGOLENSATE] had an EC50 of 4.3 µM. It took 116 µM to reach half-maximal cytotoxicity in data set [2] (CC50 at 72 h). Besides, in data set [3], the selectivity ratio came out at 27.

`CC1(C)C(=O)C=C[C@]2(C)[C@H]3CC[C@@]4(C)[C@H](c5ccoc5)OC(=O)[C@H]5O[C@]54[C@]3(C)[C@H](O)C[C@@H]12` [DEACETYLGEDUNIN] had an EC50 in data set [1] of 12.5 µM. Moreover, in data set [2], the CC50 at 72 h stood at 105 µM. Moreover, the selectivity ratio in data set [3] worked out at 8.4.

What is called EC50 is the midpoint of the concentration-response curve. A word on the CC50: it is the concentration that lowers cell viability or growth by half. Low values mean greater toxicity to the cells, high ones lower toxicity to the cells.
